An excerpt weighted towards active compounds, which were near 4.5% of everything screened.
TAAR1 antagonist: human TAAR1 antagonism | inhibition, % at 3 µM | Q96RJ0 | CHO RD-HGA16 TAAR1, Fluo-8 calcium fluorescence, antagonist | 1.5% of 360,000 active;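 active means inhibition above a per-plate cutoff, the mean inhibition of test compounds on that plate plus 3 SD, cut at about 49% in these data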;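 further: 0% = DMSO plus EC80 beta-PEA response and 100% = DMSO alone without agonist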
Target sequence (Q96RJ0 whole entry, looked up): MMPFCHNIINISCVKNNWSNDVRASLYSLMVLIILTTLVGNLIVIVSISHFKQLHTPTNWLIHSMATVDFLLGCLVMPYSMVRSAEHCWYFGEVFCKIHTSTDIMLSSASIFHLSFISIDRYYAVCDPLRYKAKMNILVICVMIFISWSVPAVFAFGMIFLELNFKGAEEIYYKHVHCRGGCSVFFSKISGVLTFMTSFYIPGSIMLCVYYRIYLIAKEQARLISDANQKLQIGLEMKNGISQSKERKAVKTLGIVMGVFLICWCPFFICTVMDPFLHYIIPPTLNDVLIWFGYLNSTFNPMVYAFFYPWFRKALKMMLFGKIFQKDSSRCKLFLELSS
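Test system – hTAAR1-expressing CHO RD-HGA16 cells, Gα16-coupled · Also added – β-PEA at EC80 concentration, post-compound challenge · Compound – 3 µM, single point · Incubation – dye loading 75 min at 37 °C, then 30 min room temperature · Measured by – Fluo-8 intracellular calcium dye fluorescence, real-time kinetic reads · Benchmarks – vehicle and agonist controls · Replicates – singlicate, one well per test compound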
OX1R antag-1: antagonists of human orexin 1 receptor. inhibition, % at 5 µM. 0.43% of 330,000 active. CHO/OX1R cells, Fluo-8 calcium fluorescence, orexin A. O43613;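 active means inhibition above its plate's threshold, mean inhibition of all tested compounds on the plate plus 3 SD, cut at about 37% in these data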;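 further: 0% = orexin A challenge wells and 100% = SB-334867-A antagonist wells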
TAAR1 ag: human TAAR1 agonism | CHO RD-HGA16 TAAR1, Fluo-8 calcium fluorescence; vehicle wells 0%, saturating PEA agonist 100% | activation, % at 3 µM | AID 624467 | Q96RJ0 | 0.99% of 360,000 active;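 active means activation above the mean activation of all test compounds in the run plus 3 SD, cut at about 38% in these data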
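test system = CHO RD-HGA16 cells carrying human TAAR1 plus Gα16 | schedule = 17-24 h seeding, 75 min 37 °C dye, 30 min RT | compound dosing = 3 µM single concentration | control set = DMSO and PEA EC100 | replicates = n 1 | signal = Fluo-8 fluorescence, 5 s baseline then 140 s kinetic read | measure = percent activation vs PEA EC100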
CHO parental Ca: signal in parental CHO cells, OX1R antagonist counter-screen; parental CHO-K1, ATP-induced calcium, Fluo-8 fluorescence; inhibition, % at 5.6 µM; 0.63% of 330,000 active; AID 463079;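 active means inhibition above that plate's mean sample inhibition plus 3 SD, cut at about 26% in these data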;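 further: 0% = ATP-challenged DMSO wells and 100% = DMSO wells without ATP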
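test system = CHO parental line | reagent = ATP stimulus | measured by = intracellular calcium via Fluo-8 no-wash fluorescent dye | control set = ATP and no-ATP DMSO wells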
OX1R antag-2: blocks the human orexin 1 receptor. O43613. OX1R-expressing cells, FRET antagonist read-out. inhibition, % at 6.6 µM. 1.8% of 330,000 active. AID 485270; in the data active means inhibition mostly above about 38%, no sharp cut-off; inactive means mostly below about 40%;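 further: 0% = agonist challenge alone and 100% = reference antagonist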
GPR7 antag: antagonists of human GPR7 (neuropeptides B/W receptor 1). inhibition, % at 4.4 µM. P48145. GPR7-expressing cells, fluorescence antagonist assay. AID 1861. 1.1% of 290,000 active; in the data active means inhibition above about 16%, passing the limit was not always enough;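 further: cells stimulated with the agonist NPW; 0% = agonist with vehicle and 100% = vehicle without agonist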
OX1R HTRF confirm: OX1R (human) antagonism, HTRF confirmed. OX1R-expressing cells, HTRF antagonist assay. 49% of 1,800 active. shares compounds with OX1R antag-2. inhibition, % at 6.6 µM; in the data active means inhibition above about 55%;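 further: CHO cells expressing OX1R stimulated with orexin A at about EC80; 0% = agonist challenge alone and 100% = reference antagonist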
CHO-K1 HTRF cnt: counter-screen: parental CHO-K1 HTRF response | shares compounds with OX1R antag-2 | AID 493232 | parental CHO-K1 cells, HTRF counterscreen | inhibition, % at 6.6 µM | 48% of 1,800 active; in the data active means inhibition above about 17%;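 further: 0% = agonist challenge with vehicle and 100% = vehicle alone without agonist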
Numbers without * were called inactive; x = no result given.

SMILES | TAAR1 antagonist | OX1R antag-1 | TAAR1 ag | CHO parental Ca | OX1R antag-2 | GPR7 antag | OX1R HTRF confirm | CHO-K1 HTRF cnt
CC(=O)NCCNC(=O)c1ccc2c(c1)S(=O)(=O)c1ccccc1C2=O | 6 | -32 | 4 | -11 | 86* | -18 | 54 | 85*
Cn1cc(Br)c(C(=O)Nc2sc3c(c2C(N)=O)CCC3)n1 | 15 | -8 | 2 | -30 | 79* | -2 | 37 | -3
COC(=O)[C@H]1C[C@@H]1[C@H](NS(=O)(=O)c1ccc2ccccc2c1)c1ccccc1 | 7 | -6 | 9 | -32 | 79* | -8 | 36 | 3
COc1cc(/C=N/N(c2ccccc2)c2ccccc2)ccc1O | 0 | -19 | 12 | -16 | 5 | -34 | x | x
C=CCn1c(SCC(=O)N(C)c2c(N)n(Cc3ccccc3)c(=O)[nH]c2=O)nnc1-c1ccccc1OC | -9 | -17 | 0 | -7 | 4 | -10 | x | x
Cc1cc(C)c(NC(=O)C2CCCN2CCOC(=O)c2cccc([N+](=O)[O-])c2)c(C)c1 (stereo not drawn) | -5 | -7 | 5 | -15 | 97* | -4 | 70* | 8
O=C(CSc1nc2ccc(NC(=O)c3ccccc3C(=O)O)cc2s1)Nc1c(Cl)cccc1Cl | -22 | -7 | -1 | -3 | 30 | 2 | x | x
COc1ccc(C(=O)Nc2nc3ccccc3c(=O)[nH]2)cc1 | -10 | -9 | 10 | -13 | 42 | 4 | x | x
CCCS(=O)(=O)NC(=O)C1(C)CCN(C(=O)c2nc(C)oc2C)C1 (stereo not drawn) | -18 | x | 1 | x | x | x | x | x
O=S(=O)(c1cccs1)N1CCN(c2ccnc3cc(Cl)ccc23)CC1 | 35 | -39 | 0 | -14 | 8 | 5 | x | x
O=C1CSC(=S)N1/N=C/c1ccc(O)c(O)c1O | x | -2 | x | -3 | 84* | -9 | 16 | -4
O=C1COc2ccc(S(=O)(=O)CCC(=O)N3CCN(c4cccc(Cl)c4)CC3)cc2N1 | 10 | -14 | 6 | 11 | 10 | -5 | x | x
O=C(N/N=C/C(Cl)=C\c1ccccc1)c1cccs1 | -7 | 15 | 0 | 2 | 87* | -4 | 62* | 9
O=C1NC2(Nc3ccccc31)C(=O)Nc1ccccc12 (stereo not drawn) | 22 | -8 | 14 | -25 | 80* | -6 | 22 | 6
COc1ccc(CCNC(=O)c2cc3c(=O)n4ccccc4nc3n(Cc3ccco3)c2=N)cc1OC | 6 | -13 | 0 | -2 | 28 | 8 | x | x
Nc1ccccc1-n1nc2ccc3ccccc3c2n1 | 9 | x | 1 | x | x | x | x | x
CCOC(=O)N/N=C(/C)c1ccc([N+](=O)[O-])o1 | -6 | 8 | 9 | -1 | 93* | 16 | 52 | 77*
C=CCNC(=O)c1ccc2c(c1)S(=O)(=O)c1ccccc1C2=O | 2 | -23 | 5 | -12 | 126* | x | 58* | 58*
Cc1cc(C)c2[nH]c3nc(SCC(=O)O)nnc3c2c1 | -6 | 1 | 10 | -9 | 104* | -22 | 26 | 14
Nc1ccc2oc(-c3cccc4ccccc34)nc2c1 | 3 | -4 | 21 | -5 | 82* | 29 | 68* | 1
CCOc1ccc(NC(=O)CNS(=O)(=O)c2c(C)cc(C)cc2C)cc1 | -18 | -3 | -1 | -29 | 82* | 7 | 62* | 0
Cc1cccc(C)c1N=C1C(=O)Nc2ccccc21 | 2 | -11 | 0 | 0 | 2 | -8 | x | x
CCOc1cc(/C=C2/NC(=O)NC2=O)cc([N+](=O)[O-])c1O | 3 | 4 | 6 | 6 | 80* | -17 | 49 | 74*
COc1ccccc1CNC(=O)CSCc1cnn(-c2ccccc2)c1-n1cccc1 | 2 | -21 | 4 | -17 | 15 | -7 | x | x
Cc1cccc(/C(N)=N/OC(=O)c2ccc(F)cc2)c1 | -6 | -7 | 5 | -4 | 8 | -9 | x | x
